Measured values published in ChEMBL document CHEMBL3045582, “Chemical synthesis, in vitro acetohydroxyacid synthase (AHAS) inhibition, herbicidal activity, and computational studies of isatin derivatives” (2011).

Experiments:
[1] = test system: Brassica rapa subsp. oleifera; assay: Inhibition of Brassica rapa subsp. oleifera root growth at 10 mg/L; type: functional
[2] = test system: Brassica rapa subsp. oleifera; assay: Inhibition of Brassica rapa subsp. oleifera at 100 mg/L; type: functional
In short: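 Rape (Brassica campestris L.) root growth assay, per the group's earlier published method; compound tested at 100 mg L-1; read-out is root length inhibition (%); monosulfuron used as reference herbicide.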

[3] = target: T1, Acetolactate synthase, chloroplastic (Arabidopsis thaliana) (UniProt P17597); assay: Inhibition of Arabidopsis thaliana AHAS at 100 mg/L colorimetric assay
T1 sequence (whole entry): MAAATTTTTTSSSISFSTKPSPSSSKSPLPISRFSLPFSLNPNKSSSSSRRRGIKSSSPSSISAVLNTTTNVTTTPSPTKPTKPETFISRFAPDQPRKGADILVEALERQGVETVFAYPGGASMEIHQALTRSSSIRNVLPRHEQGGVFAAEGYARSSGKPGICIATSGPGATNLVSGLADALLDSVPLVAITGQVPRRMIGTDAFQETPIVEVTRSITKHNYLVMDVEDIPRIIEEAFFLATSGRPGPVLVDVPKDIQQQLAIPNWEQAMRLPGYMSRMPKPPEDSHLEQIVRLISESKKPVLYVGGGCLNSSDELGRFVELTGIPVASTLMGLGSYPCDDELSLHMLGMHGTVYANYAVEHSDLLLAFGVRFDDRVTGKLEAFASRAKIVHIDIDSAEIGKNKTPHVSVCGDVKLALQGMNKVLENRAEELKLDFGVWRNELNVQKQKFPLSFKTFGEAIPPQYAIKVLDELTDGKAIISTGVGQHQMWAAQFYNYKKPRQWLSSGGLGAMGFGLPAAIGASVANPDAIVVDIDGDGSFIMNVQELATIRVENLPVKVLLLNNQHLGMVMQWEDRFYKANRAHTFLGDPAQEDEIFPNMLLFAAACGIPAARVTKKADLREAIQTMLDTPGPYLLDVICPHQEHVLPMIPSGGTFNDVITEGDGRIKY
In short: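 Expressed and purified A. thaliana AHAS tested at a single concentration of 100 mg L-1. Enzyme activity was read by a colorimetric method described earlier, and the result is given as percent inhibition of AtAHAS activity.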

O=C(N/N=C1\C(=O)N(Cc2ccc(Cl)cc2Cl)c2ccccc21)c1ccccc1
inhibition at 10 µg/mL [1]: 0%
inhibition at 100 µg/mL [2]: 6%
inhibition [3]: 50%

Cc1ccc2c(c1)C(=O)C(=O)N2
inhibition at 10 µg/mL [1]: 13%
inhibition at 100 µg/mL [2]: 80%
inhibition [3]: 50%

N#Cc1ccc(CN2C(=O)/C(=N\NC(=O)c3ccccc3)c3ccccc32)cc1
inhibition at 10 µg/mL [1]: 2%
inhibition at 100 µg/mL [2]: 48%
inhibition [3]: 20%

Cc1ccc2c(c1)C(=O)C(=O)N2C
inhibition at 10 µg/mL [1]: 14%
inhibition at 100 µg/mL [2]: 26%
inhibition [3]: 75%

O=C1Nc2ccc(Cl)cc2C1=O
inhibition at 10 µg/mL [1]: 28%
inhibition at 100 µg/mL [2]: 95%
inhibition [3]: 55%

CN1C(=O)C(=O)c2cc(I)ccc21
inhibition at 10 µg/mL [1]: 13%
inhibition at 100 µg/mL [2]: 27%
inhibition [3]: 60%

CN1C(=O)C(=O)c2cc(Cl)ccc21
inhibition at 10 µg/mL [1]: 20%
inhibition at 100 µg/mL [2]: 53%
inhibition [3]: 60%

O=C1Nc2ccc(S(=O)(=O)O)cc2C1=O
inhibition at 10 µg/mL [1]: 4%
inhibition at 100 µg/mL [2]: 18%
inhibition [3]: 10%

O=C1Nc2ccc(F)cc2C1=O [5-FLUOROISATIN]
inhibition at 10 µg/mL [1]: 52%
inhibition at 100 µg/mL [2]: 88%
inhibition [3]: 65%

COc1ccc2c(c1)C(=O)C(=O)N2 [5-METHOXYISATIN]
inhibition at 10 µg/mL [1]: 20%
inhibition at 100 µg/mL [2]: 30%
inhibition [3]: 60%

CN1C(=O)C(=O)c2cc([N+](=O)[O-])ccc21
inhibition at 10 µg/mL [1]: 2%
inhibition at 100 µg/mL [2]: 33%
inhibition [3]: 25%

O=C1Nc2c(I)cccc2/C1=N/NC(=O)c1ccccc1O
inhibition at 10 µg/mL [1]: 0%
inhibition at 100 µg/mL [2]: 25%
inhibition [3]: 95%

O=C1Nc2c(Br)cccc2/C1=N/NC(=O)c1cccc(F)c1
inhibition at 10 µg/mL [1]: 0%
inhibition at 100 µg/mL [2]: 16%
inhibition [3]: 60%

O=C1Nc2ccc([N+](=O)[O-])cc2C1=O [5-NITROISATIN]
inhibition at 10 µg/mL [1]: 7%
inhibition at 100 µg/mL [2]: 82%
inhibition [3]: 60%

Cc1cc(Cl)cc2c1NC(=O)C2=O
inhibition at 10 µg/mL [1]: 10%
inhibition at 100 µg/mL [2]: 65%
inhibition [3]: 65%

O=C1Nc2c(Br)cccc2/C1=N/NC(=O)c1ccccc1F
inhibition at 10 µg/mL [1]: 14%
inhibition at 100 µg/mL [2]: 39%
inhibition [3]: 95%

Cc1cc(C)n(CC(=O)N/N=C2\C(=O)Nc3ccccc32)n1
inhibition at 10 µg/mL [1]: 0%
inhibition at 100 µg/mL [2]: 27%
inhibition [3]: 35%

O=C1Nc2ccccc2/C1=N/Nc1ncccc1Cl
inhibition at 10 µg/mL [1]: 0%
inhibition at 100 µg/mL [2]: 19%
inhibition [3]: 70%

Cc1nc(C)c(C(=O)N/N=C2\C(=O)Nc3ccccc32)s1
inhibition at 10 µg/mL [1]: 0%
inhibition at 100 µg/mL [2]: 21%
inhibition [3]: 30%

CN1C(=O)C(=O)c2cccc(Cl)c21
inhibition at 10 µg/mL [1]: 31%
inhibition at 100 µg/mL [2]: 59%
inhibition [3]: 80%

O=C1Nc2ccc(I)cc2C1=O [5-IODOISATIN]
inhibition at 10 µg/mL [1]: 31%
inhibition at 100 µg/mL [2]: 92%
inhibition [3]: 70%

CC(C)(C)c1ccc(CN2C(=O)/C(=N\NC(=O)c3ccccc3)c3ccccc32)cc1
inhibition at 10 µg/mL [1]: 0%
inhibition at 100 µg/mL [2]: 15%
inhibition [3]: 60%

O=C1Nc2ccccc2C1=O [ISATIN]
inhibition at 10 µg/mL [1]: 24%
inhibition at 100 µg/mL [2]: 52%
inhibition [3]: 70%

Cc1ccnc(NC(=O)NS(=O)(=O)c2ccccc2C(=O)O)n1 [MONOSULFURON]
inhibition at 10 µg/mL [1]: 64%
inhibition at 100 µg/mL [2]: 78%
inhibition [3]: 90%

O=C1Nc2ccc(C(F)(F)F)cc2C1=O
inhibition at 10 µg/mL [1]: 27%
inhibition at 100 µg/mL [2]: 93%
inhibition [3]: 60%

CN1C(=O)C(=O)c2ccccc21
inhibition at 10 µg/mL [1]: 7%
inhibition at 100 µg/mL [2]: 24%
inhibition [3]: 50%

Cc1ccccc1CN1C(=O)/C(=N\NC(=O)c2ccccc2)c2ccccc21
inhibition at 10 µg/mL [1]: 0%
inhibition at 100 µg/mL [2]: 0%
inhibition [3]: 50%

O=C(N/N=C1\C(=O)N(Cc2ccc(F)cc2)c2ccccc21)c1ccccc1
inhibition at 10 µg/mL [1]: 0%
inhibition at 100 µg/mL [2]: 15%
inhibition [3]: 80%

O=C1Nc2c(I)cccc2/C1=N/NC(=O)c1cccc(F)c1
inhibition at 10 µg/mL [1]: 51%
inhibition at 100 µg/mL [2]: 81%
inhibition [3]: 75%

O=C1Nc2ccccc2/C1=N/O
inhibition at 10 µg/mL [1]: 0%
inhibition at 100 µg/mL [2]: 55%
inhibition [3]: 45%

O=C1Nc2c(Cl)cccc2C1=O
inhibition at 10 µg/mL [1]: 51%
inhibition at 100 µg/mL [2]: 83%
inhibition [3]: 70%

O=C(N/N=C1\C(=O)N(Cc2cccc(F)c2)c2ccccc21)c1ccccc1
inhibition at 10 µg/mL [1]: 0%
inhibition at 100 µg/mL [2]: 40%
inhibition [3]: 95%

CN1C(=O)C(=O)c2cc(F)ccc21
inhibition at 10 µg/mL [1]: 19%
inhibition at 100 µg/mL [2]: 59%
inhibition [3]: 60%
